1 compound from ChEMBL document CHEMBL4312006, “A novel chalcone derivative as Nrf2 activator attenuates learning and memory impairment in a scopolamine-induced mouse model” (Eur J Med Chem, 2020) can be followed below.

Activity calls are given as the source filed them. No cut-off for these calls is given here. Some results are limits rather than exact numbers.

Data set [1] addresses T1, Nuclear factor erythroid 2-related factor 2 (Mus musculus) (UniProt Q60795).
T1 sequence (whole entry): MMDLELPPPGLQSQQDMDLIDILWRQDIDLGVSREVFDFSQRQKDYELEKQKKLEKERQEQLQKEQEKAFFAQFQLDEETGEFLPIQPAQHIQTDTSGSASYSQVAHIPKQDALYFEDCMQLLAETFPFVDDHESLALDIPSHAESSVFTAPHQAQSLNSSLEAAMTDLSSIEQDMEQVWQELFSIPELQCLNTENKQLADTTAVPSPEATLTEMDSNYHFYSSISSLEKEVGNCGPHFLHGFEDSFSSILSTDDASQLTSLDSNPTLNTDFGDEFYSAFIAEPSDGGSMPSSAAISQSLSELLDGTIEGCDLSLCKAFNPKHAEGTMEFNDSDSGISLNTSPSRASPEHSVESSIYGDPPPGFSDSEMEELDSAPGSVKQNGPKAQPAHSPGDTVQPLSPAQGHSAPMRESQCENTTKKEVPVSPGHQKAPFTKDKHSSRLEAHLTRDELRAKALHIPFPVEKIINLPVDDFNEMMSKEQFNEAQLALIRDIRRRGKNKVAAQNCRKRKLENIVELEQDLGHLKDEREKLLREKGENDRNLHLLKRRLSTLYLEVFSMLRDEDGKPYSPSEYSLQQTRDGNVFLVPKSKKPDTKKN
The data set is described as follows: Activation of NRF2 in mouse BV2 cells assessed as increase in GCLM protein expression incubated for 12 hrs by Western blot analysis. In kind it is cell-based. A digest of the protocol:
(§1)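 BV-2 cells washed in ice-cold PBS and lysed on ice for 40 min in RIPA buffer with protease inhibitors. Nuclear fractions prepared separately. 10 μg protein run on SDS-PAGE and blotted to PVDF. Membranes blocked in 5% skim milk/TBST and probed overnight at 4 °C for Nrf2, HO-1, GCLM or SOD1. HRP secondary with ECL detection. Band densities normalised to Lamin B1 or β-actin.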
On the technique in general: A western blot detects proteins with antibodies after separation by electrophoresis.

The next data set relates to Mus musculus. The data set is described as follows: Cognition enhancing effect in C57BL/6 mouse model of scopolamine-induced amnesia assessed as increase in latency to enter dark room at 30 mg/kg, po administered for 5 days and measured on day 5 after 30 mins of scopolamine stimulation by passive avoidance test relative to control. The data set is classed as functional. The gist of the method:
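Male C57BL/6N mice given 30 mg/kg/day compound in saline orally for 5 days. Scopolamine 1 mg/kg i.p. given on day 4, 30 min before the acquisition trial. Step-through latency recorded in the passive avoidance test.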

Data set [2] deals with T1, Nuclear factor erythroid 2-related factor 2 (Mus musculus). Put plainly: Activation of NRF2 in mouse BV2 cells assessed as increase in GCLM protein expression at 10 uM incubated for 12 hrs by Western blot analysis. In kind it is cell-based. A digest of the protocol:
as §1

Data set [3] shares this target. Put plainly: Activation of NRF2 in mouse BV2 cells assessed as increase in SOD activity incubated for 24 hrs by WST-1 based assay. The data set is classed as cell-based. The gist of the method:
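BV-2 cells (1.0×10^6) treated with compound for 24 h, or for 6 h followed by 400 μM H2O2 for 18 h. Cells washed, sonicated in ice-cold PBS and centrifuged; supernatant assayed by WST-1/superoxide inhibition. Activity derived from the IC50 of the inhibition curve and given as U/mg protein (1 U = 50% inhibition of WST-1 reduction).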
For orientation: Tetrazolium assays rely on reduction of a dye to a coloured formazan, in cell work by metabolically active cells.

Data set [4] has the same target. Put plainly: Activation of NRF2 in mouse BV2 cells assessed reduction of LPS-stimulated TNF-alpha level preincubated for 3 hrs followed by LPS stimulation for 24 hrs by ELISA. The data set is classed as cell-based. A digest of the protocol:
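BV-2 cells pre-incubated with a range of compound concentrations for 3 h, then stimulated with 0.2 μg/mL LPS for 24 h. TNF-α or IL-6 in the culture medium quantified by sandwich ELISA kits. Compared with LPS-treated control by one-way ANOVA with Dunnett's test.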
For orientation: In an ELISA, binding on a coated surface is turned into a signal by an enzyme label.

Data set [5] shares this target. Put plainly: Activation of NRF2 in mouse BV2 cells assessed as increase in HO1 protein expression at 3 uM incubated for 6 hrs by Western blot analysis. In kind it is cell-based. A digest of the protocol: as §1
A further data set addresses CYP2C9 (Homo sapiens, UniProt P11712). Put plainly: Inhibition of CYP2C9 (unknown origin) assessed as remaining activity relative to control. The data set is classed as ADME.
A further data set deals with BV-2. Put plainly: Inhibition of H2O2-stimulated ROS accumulation in mouse BV2 cells preincubated for 24 hrs followed by H2O2 stimulation for 20 mins by DCFH-DA dye based fluorescence microscopy. In kind it is functional, cell-based. The gist of the method:
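BV-2 cells treated with a range of compound concentrations for 24 h at 37 °C. Loaded with 40 μM DCFH-DA for 40 min, then 300 μM H2O2 added for 20 min in the dark. Cells washed with PBS and DCF fluorescence imaged by digital microscopy.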

Sequence of CYP2C9 (P11712 whole entry): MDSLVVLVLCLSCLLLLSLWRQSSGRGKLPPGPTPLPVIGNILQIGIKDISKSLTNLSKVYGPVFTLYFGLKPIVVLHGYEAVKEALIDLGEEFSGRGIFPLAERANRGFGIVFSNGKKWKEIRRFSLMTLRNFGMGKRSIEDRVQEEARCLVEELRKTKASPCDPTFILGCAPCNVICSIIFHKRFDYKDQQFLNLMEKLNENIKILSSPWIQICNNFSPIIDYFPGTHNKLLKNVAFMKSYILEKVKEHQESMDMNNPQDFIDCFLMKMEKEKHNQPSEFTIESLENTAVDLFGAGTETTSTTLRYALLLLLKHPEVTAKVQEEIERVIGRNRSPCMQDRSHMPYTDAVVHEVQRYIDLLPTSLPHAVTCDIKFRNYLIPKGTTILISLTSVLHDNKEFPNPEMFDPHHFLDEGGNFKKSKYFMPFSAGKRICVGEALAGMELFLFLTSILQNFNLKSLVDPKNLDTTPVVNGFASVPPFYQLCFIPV

For `CN1CCN(C(=O)COc2ccc(C(=O)/C=C/c3ccccc3C(F)(F)F)cc2)CC1.Cl`, the Activity result in data set [1], in data set [3] and in data set [4] was “Dose-dependent effect” each time. Further, the activity in the data set with Mus musculus was more than 70%; at CYP2C9, 95.1%. In data set [2], the fold change (FC) was more than 15. In addition, the Activity entry in data set [5] is “Active”. In the data set on BV-2, the inhibition result is “Dose-dependent effect”.
